Reference: ChEMBL document CHEMBL5614466, “Discovery of a Series of Macrocycles as Potent Inhibitors of Leishmania Infantum” (J Med Chem, 2024)
Calls of active or inactive are those of the source. No cut-off for these calls is given here.

What was measured:
Trypanosoma brucei = assay: Antitrypanosomal activity against axenic culture of Trypanosoma brucei Squib 427 infected in human MRC-5 SV2 cells assessed as reduction in parasite growth incubated for 72 hrs by resazurin reagent based fluorescence analysis; type: functional, organism-based
Procedure, shortened: (§1)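 Trypomastigotes were grown axenically in culture medium. Growth reduction was determined by the previously reported method, with and without added inhibitor.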

[1] = test system: Trypanosoma brucei rhodesiense; assay: Antitrypanosomal activity against axenic culture of Trypanosoma brucei rhodesiense infected in human MRC-5 SV2 cells assessed as reduction in parasite growth incubated for 72 hrs by resazurin reagent based fluorescence analysis; type: functional, organism-based; procedure, shortened: as §1
[2] = Cytotoxicity against mouse Peritoneal macrophage; type: toxicity, cell-based; conditions: peritoneal macrophages
[3] = Cytotoxicity against human MRC5 cells; type: toxicity, cell-based

Row | Compound | Activity (Trypanosoma brucei) | Activity [1] | CC50 [2] [µM] | CC50 [3] [µM]
1 | CC(C)(C)C(=O)N[C@H]1Cc2ccc(cc2)Oc2ccc(cc2NC(=O)c2ccccn2)C(=O)CNC(=O)[C@H](Cc2ccccc2)NC1=O | inactive | Active | – | –
2 | COc1ccc(C[C@H](NC(=O)OC(C)(C)C)C(=O)N[C@@H](Cc2ccccc2)C(=O)NCC(=O)c2cccc(NC(=O)c3ccccn3)c2)cc1 | inactive | Active | – | –
3 | CC(=O)N[C@H]1Cc2ccc(cc2)Oc2ccc(cc2NC(=O)c2ccccn2)C(=O)CNC(=O)[C@H](Cc2ccccc2)NC1=O | inactive | Active | – | –
4 | CC(C)(C)OC(=O)N[C@H]1CCc2ccc(cc2)Oc2ccc(cc2NC(=O)c2ccccn2)C(=O)CNC(=O)[C@H](Cc2ccccc2)NC1=O | inactive | Active | – | –
5 | CC(C)(C)OC(=O)N[C@H]1Cc2ccc(cc2)Oc2ccc(cc2NC(=O)c2ccccn2)CCNC(=O)[C@H](Cc2ccccc2)NC1=O | inactive | Active | > 64 | –
6 | CC(=O)Nc1cc2ccc1Oc1ccc(cc1)C[C@H](NC(=O)OC(C)(C)C)C(=O)N[C@@H](Cc1ccccc1)C(=O)NCC2=O | – | – | – | > 64
7 | C[C@@H]1NC(=O)[C@@H](NC(=O)OC(C)(C)C)Cc2ccc(cc2)Oc2ccc(cc2NC(=O)c2ccccn2)C(=O)CNC1=O | inactive | Active | – | –
8 | CC(C)(C)OC(=O)N[C@H]1Cc2ccc(cc2)Oc2ccc(cc2NC(=O)c2ccccn2)C(=O)CNC(=O)[C@H](Cc2ccccc2)NC1=O | – | – | – | > 64
9 | CC(C)(C)OC(=O)N[C@H]1Cc2ccc(cc2)Oc2ccc(cc2)C(=O)CNC(=O)[C@H](Cc2ccccc2)NC1=O | – | – | > 64 | > 64
10 | CC(C)(C)OC(=O)N[C@H]1Cc2ccc(cc2)Oc2ccc(cc2NC(=O)c2ccccn2)C(=O)CNC(=O)[C@H](c2ccccc2)NC1=O | inactive | Active | – | –
11 | CC(C)C[C@@H]1NC(=O)[C@@H](NC(=O)OC(C)(C)C)Cc2ccc(cc2)Oc2ccc(cc2NC(=O)c2ccccn2)C(=O)CNC1=O | inactive | Active | – | –
12 | CC(C)(C)OC(=O)N[C@H]1Cc2ccc(cc2)Oc2ccc(cc2NC(=O)c2ccccn2)C(=O)CNC(=O)[C@@H](Cc2ccccc2)NC1=O | inactive | Active | – | –
